Published values pooled from the literature.
Compare with care: the assays were run in different laboratories.

SMILES | assay | system | setting | quantity | result
CCC(CC)COC(=O)[C@H](C)N[P@](=O)(OC[C@@H]1C[C@@H](O)[C@H](n2cnc3c(N)ncnc32)O1)Oc1ccccc1 | metabolic stability | human, liver microsomes | 1 µM | half-life | 0.0137 h
COc1cc(C(=O)OCCCN2CCCN(CCCOC(=O)c3cc(OC)c(OC)c(OC)c3)CC2)cc(OC)c1OC |  | male CD-1 mouse, brain | subcutaneous | MRT(0-inf) | 1.72 h
NC(=O)N1c2ccccc2C=Cc2ccccc21 | metabolic stability | human, liver microsomes | 1 µM | half-life | > 3 h
O=[N+]([O-])c1ccc(-c2ccc(O)cc2)c2cccnc12 |  | male CD-1 mouse, plasma | intravenous, 1 mg/kg | MRT(0-inf) | 0.11 h
C=CS(=O)(=O)c1ccc(Nc2nc(OCC3CCCCC3)c3nc[nH]c3n2)cc1 |  | male BALB/c mouse, plasma | intravenous, 20 mg/kg, single dose | MRT(0-t) | 0.71 h
CCN1CCN(Cc2ccc(NC(=O)c3ccc(C)c(NC(=O)c4cncc(-c5cccs5)c4)c3)cc2C(F)(F)F)CC1 |  | mouse, plasma | intraperitoneal, 15 mg/kg, single dose | MRT | 3.09 h
CCOc1ccc(N(C)S(=O)(=O)c2cc(Cl)sc2C(=O)Nc2cc(Cl)cc(C(=O)O)c2)cc1OC |  | male C57BL/6 mouse, plasma | intraperitoneal, 10 mg/kg | MRT(0-inf) | 0.781 h
CC(=O)O[C@@]12CO[C@@H]1C[C@H](O)[C@@]1(C)C(=O)[C@H](O)C3=C(C)[C@@H](OC(=O)[C@H](O)[C@@H](NC(=O)OC(C)(C)C)c4ccccc4)C[C@@](O)([C@@H](OC(=O)c4ccccc4)[C@H]21)C3(C)C |  | male Kunming mouse, liver | oral, 20 mg/kg | MRT | 5.7 h
CCOC(=O)c1cc(Cl)cc(NC(=O)c2sc(Cl)cc2S(=O)(=O)N(C)c2ccc(OCC)c(OC)c2)c1 |  | male C57BL/6 mouse, brain | intraperitoneal, 10 mg/kg | MRT(0-inf) | 3.28 h
CSc1nccc(C(=O)N[C@@H](CCC(=O)O)C(=O)N[C@@H](Cc2ccc3ccccc3c2)C(=O)N[C@@H](CC(C)C)C(=O)NC2CC2c2ccccc2)n1 (stereo partly shown) | metabolic stability | human, plasma |  | half-life | 36.9 h
